Source: ChEMBL document CHEMBL2346593, “Novel adamantyl cannabinoids as CB1 receptor probes” (J Med Chem, 2013)
Calls of active or inactive are those of the source.

Tests used:
[1] = Selectivity ratio of Ki for human CB2 receptor to Ki for rat CB1 receptor
Cannabinoid receptor 2 [2] = target: Cannabinoid receptor 2 (Mus musculus, UniProt P47936); experiment: Displacement of [3H]CP-55940 from mouse CB2 receptor expressed in mouse spleen membrane by competitive binding assay; format: cell membranes
Sequence of Cannabinoid receptor 2 (Mus musculus, UniProt P47936) (P47936 whole entry): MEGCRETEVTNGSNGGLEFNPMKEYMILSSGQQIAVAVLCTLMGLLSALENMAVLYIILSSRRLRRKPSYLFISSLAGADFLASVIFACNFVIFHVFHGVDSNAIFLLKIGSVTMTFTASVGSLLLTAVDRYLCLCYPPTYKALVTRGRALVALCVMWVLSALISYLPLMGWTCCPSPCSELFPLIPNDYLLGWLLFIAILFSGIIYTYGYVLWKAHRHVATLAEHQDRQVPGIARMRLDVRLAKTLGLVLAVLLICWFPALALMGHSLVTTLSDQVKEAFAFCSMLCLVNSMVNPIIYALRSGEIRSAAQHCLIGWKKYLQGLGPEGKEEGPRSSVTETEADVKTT
How it was run: (§1)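 Competition-equilibrium binding against [3H]CP-55,940 in rat brain membranes (CB1), mouse spleen membranes (mCB2), or membranes of HEK293 cells expressing hCB2. IC50 was obtained by nonlinear regression and converted to Ki. Ki is the mean of three independent experiments, each run in duplicate.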

Cannabinoid receptor 1 [3] = target: Cannabinoid receptor 1 (Rattus norvegicus, UniProt P20272); experiment: Displacement of [3H]CP-55940 from rat CB1 receptor expressed in rat brain membrane by competitive binding assay; format: cell membranes
Sequence of Cannabinoid receptor 1 (Rattus norvegicus, UniProt P20272) (P20272 whole entry): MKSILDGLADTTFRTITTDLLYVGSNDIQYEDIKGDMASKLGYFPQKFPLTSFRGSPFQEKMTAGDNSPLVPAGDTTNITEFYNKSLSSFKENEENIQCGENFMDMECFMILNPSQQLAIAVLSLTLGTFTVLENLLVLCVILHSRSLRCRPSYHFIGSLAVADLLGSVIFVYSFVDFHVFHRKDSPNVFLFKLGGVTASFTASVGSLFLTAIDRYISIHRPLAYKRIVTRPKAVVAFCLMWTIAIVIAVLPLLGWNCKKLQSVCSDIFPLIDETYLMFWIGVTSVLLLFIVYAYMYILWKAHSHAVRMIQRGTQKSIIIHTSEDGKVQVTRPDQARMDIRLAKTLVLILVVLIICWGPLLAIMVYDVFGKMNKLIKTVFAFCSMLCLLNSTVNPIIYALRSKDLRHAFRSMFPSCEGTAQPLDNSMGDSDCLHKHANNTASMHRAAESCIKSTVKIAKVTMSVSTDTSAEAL

Cannabinoid receptor 2 [4] = target: Cannabinoid receptor 2 (Homo sapiens, UniProt P34972); experiment: Displacement of [3H]CP-55940 from human CB2 receptor expressed in HEK293 cell membrane by competitive binding assay; format: cell membranes; how it was run: as §1
Sequence of Cannabinoid receptor 2 (Homo sapiens, UniProt P34972) (P34972 whole entry): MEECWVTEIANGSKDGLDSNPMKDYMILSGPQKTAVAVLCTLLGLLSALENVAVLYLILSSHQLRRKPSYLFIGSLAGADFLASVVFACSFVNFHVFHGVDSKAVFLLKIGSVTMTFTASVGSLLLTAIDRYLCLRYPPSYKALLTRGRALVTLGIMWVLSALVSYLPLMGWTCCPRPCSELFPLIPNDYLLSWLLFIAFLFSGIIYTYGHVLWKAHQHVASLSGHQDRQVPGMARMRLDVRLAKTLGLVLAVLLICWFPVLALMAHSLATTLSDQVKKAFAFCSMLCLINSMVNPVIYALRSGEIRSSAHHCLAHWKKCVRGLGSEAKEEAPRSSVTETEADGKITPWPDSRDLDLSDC

[5] = Selectivity ratio of Ki for mouse CB2 receptor to Ki for rat CB1 receptor
Cannabinoid receptor 1 [6] = target: Cannabinoid receptor 1 (Homo sapiens, UniProt P21554); experiment: Agonist activity at human CB1 receptor transfected in human U2OS cells assessed as beta-arrestin2-GFP aggregation after 40 mins; format: cell-based
Sequence of Cannabinoid receptor 1 (Homo sapiens, UniProt P21554) (P21554 whole entry): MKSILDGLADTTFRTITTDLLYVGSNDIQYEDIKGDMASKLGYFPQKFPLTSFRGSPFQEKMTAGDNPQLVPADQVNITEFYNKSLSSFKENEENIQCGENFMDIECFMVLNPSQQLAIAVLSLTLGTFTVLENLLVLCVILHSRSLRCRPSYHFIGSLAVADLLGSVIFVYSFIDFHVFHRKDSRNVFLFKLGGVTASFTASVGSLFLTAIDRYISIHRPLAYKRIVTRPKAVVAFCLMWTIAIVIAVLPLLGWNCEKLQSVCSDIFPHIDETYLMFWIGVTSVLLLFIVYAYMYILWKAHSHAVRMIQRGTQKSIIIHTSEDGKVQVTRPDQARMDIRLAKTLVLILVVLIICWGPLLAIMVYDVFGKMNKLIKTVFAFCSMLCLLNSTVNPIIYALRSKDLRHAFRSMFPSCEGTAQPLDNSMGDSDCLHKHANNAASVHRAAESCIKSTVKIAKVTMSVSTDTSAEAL

Rattus norvegicus [7] = experiment: Antinociceptive activity in Sprague-Dawley rat assessed as increase in tail-flick latency period at 0.1 to 10 mg/kg, sc after 60 to 120 mins by tail-flick test; format: functional, organism-based
How it was run: (§2)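 Female Sprague-Dawley rats (235–350 g; n = 5–7/group), retested at least 7 days apart. Compound was dissolved in 20% ethanol/20% emulphor/60% saline, diluted with saline, and given sc at 1.0 mL/kg. Radiant-heat tail-flick latency was measured over 6 h with a 6 s cutoff. %MPE = 100 × (test − baseline)/(6 − baseline). Dose-effect curves used each rat's maximum effect.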

Rattus norvegicus [8] = experiment: Antinociceptive activity in Sprague-Dawley rat assessed as increase in tail-flick latency period at 0.1 to 10 mg/kg, sc after 6 hrs by tail-flick test; format: functional, organism-based; how it was run: as §2
Rattus norvegicus [9] = experiment: Hypothermic effect in Sprague-Dawley rat assessed as decrease in core body temperature at 10 mg/kg; format: functional
How it was run: (§3)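 Female Sprague-Dawley rats (n = 5–7/group), minimally restrained and isolated, each with a thermistor probe inserted 7 cm and taped to the tail. Two baselines were taken 15 min apart, then sc injection (20% ethanol/20% emulphor/60% saline diluted with saline, 1.0 mL/kg). Temperature was read every 30 min for 3 h, then hourly to 6 h, as change from mean baseline.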

Rattus norvegicus [10] = experiment: Hypothermic effect in sc dosed Sprague-Dawley rat assessed as decrease in core body temperature after 60 mins to 6 hrs; format: functional, organism-based; how it was run: as §3
Rattus norvegicus [11] = experiment: Antinociceptive activity in Sprague-Dawley rat assessed as increase in tail-flick latency period at 1 mg/kg, sc by tail-flick test; format: functional, organism-based; set-up: dose 1 mg/kg; how it was run: as §2
Rattus norvegicus [12] = experiment: Hypothermic effect in Sprague-Dawley rat assessed as decrease in core body temperature at 1 mg/kg, sc measured over 6 hrs; format: functional; settings: route subcutaneous; how it was run: as §3

Structure (SMILES)	Ratio Ki [1]	Ki (Cannabinoid receptor 2 [2]) [nM]	Ki (Cannabinoid receptor 1 [3]) [nM]	Ki (Cannabinoid receptor 2 [4]) [nM]	Ratio Ki [5]	EC50 (Cannabinoid receptor 1 [6]) [nM]	Activity (Rattus norvegicus [7])	Activity (Rattus norvegicus [8])	Activity (Rattus norvegicus [9])	Activity (Rattus norvegicus [10])	Activity (Rattus norvegicus [11])	T (Rattus norvegicus [12]) [°C]	T (Rattus norvegicus [9]) [°C]
CC1(C)Oc2cc(C34CC5CC(CC(C5)C3)C4)cc(O)c2[C@@H]2C[C@@H](CC=O)CC[C@H]21	0.4	8.1	17.5	7.8	0.5	–	–	–	–	–	–	–	–
CC1(C)Oc2cc(C34CC5CC(CC(C5)C3)C4)cc(O)c2[C@@H]2C[C@H](CCO)CC[C@H]21	3.9	38.4	8.6	33.3	4.5	–	–	–	–	–	–	–	–
CC1(C)Oc2cc(C34CC5CC(CC(C5)C3)C4)cc(O)c2[C@@H]2CC(CO)=CC[C@H]21	1.9	10.6	7.2	14	1.5	230	–	–	–	–	–	–	–
CC1=CC[C@@H]2[C@@H](C1)c1c(O)cc(C34CC5CC(CC(C5)C3)C4)cc1OC2(C)C	–	–	–	–	–	1530	Active	Active	inactive	–	–	–	–
CC1(C)Oc2cc(C34CC5CC(CC(C5)C3)C4)cc(O)c2[C@@H]2C[C@H](CI)CC[C@H]21	1.1	346	241	262	1.4	–	–	–	–	–	–	–	–
CO/C=C\[C@@H]1CC[C@@H]2[C@@H](C1)c1c(O)cc(C34CC5CC(CC(C5)C3)C4)cc1OC2(C)C	2.2	90.3	31	67.2	2.9	–	–	–	–	–	–	–	–
CC1(C)Oc2cc(C34CC5CC(CC(C5)C3)C4)cc(O)c2[C@@H]2C[C@@H](CO)CC[C@H]21	4	65.1	30.1	121	2.2	–	–	–	–	–	–	–	–
CC1(C)Oc2cc(C34CC5CC(CC(C5)C3)C4)cc(O)c2[C@@H]2C[C@H](CC=O)CC[C@H]21	0.8	34.3	13.2	11.2	2.6	–	–	–	–	–	–	–	–
CC1(C)Oc2cc(C34CC5CC(CC(C5)C3)C4)cc(O)c2[C@@H]2C[C@H](CC#N)CC[C@H]21	2.1	87	48.7	100	1.8	–	–	–	–	–	–	–	–
CC1(C)Oc2cc(C34CC5CC(CC(C5)C3)C4)cc(O)c2[C@@H]2C[C@H](CO)CC[C@H]21	2.3	12.1	4.9	11.3	2.5	96	–	–	–	Dose-dependent effect	Active	6.4	–
CC1(C)Oc2cc(C34CC5CC(CC(C5)C3)C4)cc(O)c2-c2cc(O)ccc21	6.2	251	88.6	551	2.8	–	–	–	–	–	–	–	–
CC1(C)Oc2cc(C34CC5CC(CC(C5)C3)C4)cc(O)c2[C@@H]2CC(=O)CC[C@H]21	–	250	–	338	–	–	–	–	–	–	–	–	–
CC1(C)Oc2cc(C34CC5CC(CC(C5)C3)C4)cc(O)c2[C@@H]2C[C@@H](C=O)CC[C@H]21	0.2	20.1	48.2	9	0.4	–	–	–	–	–	–	–	–
CC1(C)Oc2cc(C34CC5CC(CC(C5)C3)C4)cc(O)c2[C@@H]2C[C@H](C=O)CC[C@H]21	0.1	25.7	52.9	5.5	0.5	–	–	–	–	–	–	–	–
CC1(C)Oc2cc(C34CC5CC(CC(C5)C3)C4)cc(O)c2[C@@H]2C[C@@H](CCO)CC[C@H]21	8.9	21	40.9	365	0.5	–	–	–	–	–	–	–	–
CC1(C)Oc2cc(C34CC5CC(CC(C5)C3)C4)cc(O)c2-c2cc(CO)ccc21	22.2	32.3	2.1	46.7	15.4	450	–	–	–	–	–	–	4.1
CC1(C)Oc2cc(C34CC5CC(CC(C5)C3)C4)cc(O)c2[C@@H]2C[C@H](O)CC[C@H]21	–	39.4	23.9	40.5	–	–	–	–	–	–	–	–	–
COc1ccc2c(c1)-c1c(O)cc(C34CC5CC(CC(C5)C3)C4)cc1OC2(C)C	0.7	950	507	338	1.9	–	–	–	–	–	–	–	–
CC(C)(C)C(=O)OCC1=CC[C@@H]2[C@@H](C1)c1c(O)cc(C34CC5CC(CC(C5)C3)C4)cc1OC2(C)C	3	126	16.5	49.2	7.6	–	–	–	–	–	–	–	–
CC1(C)Oc2cc(C34CC5CC(CC(C5)C3)C4)cc(O)c2[C@@H]2C[C@@H](O)CC[C@H]21	–	255	146	672	–	–	–	–	–	–	–	–	–
Cc1ccc2c(c1)-c1c(O)cc(C34CC5CC(CC(C5)C3)C4)cc1OC2(C)C	1	42.2	62	63.5	0.7	–	–	–	–	–	–	–	–
